Consider 2 compounds from ChEMBL document CHEMBL2321834 (J Med Chem, 2013).

The target in assay [1] is T1, 11-beta-hydroxysteroid dehydrogenase 1 (Homo sapiens, UniProt P28845). In words: Inhibition of human recombinant 11beta-HSD1 expressed in HEK293 cell using [1,2-3H]Cortisone as substrate after 10 mins by scintillation counting analysis. The format is cell-based.
Target sequence in this assay (P28845 whole entry): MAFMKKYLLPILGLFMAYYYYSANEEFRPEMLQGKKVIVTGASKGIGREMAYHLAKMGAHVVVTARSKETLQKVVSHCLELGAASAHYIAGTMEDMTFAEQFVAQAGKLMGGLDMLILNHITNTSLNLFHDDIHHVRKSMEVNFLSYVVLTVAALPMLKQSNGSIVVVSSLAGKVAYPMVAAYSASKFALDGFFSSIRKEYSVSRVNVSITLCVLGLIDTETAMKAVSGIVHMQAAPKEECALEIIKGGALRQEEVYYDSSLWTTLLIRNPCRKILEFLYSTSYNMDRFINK
Assay [2] deals with T1, 11-beta-hydroxysteroid dehydrogenase 1. The assay can be described thus: Inhibition of human recombinant 11beta-HSD1 expressed in HEK293 cell using [1,2-3H]Cortisone as substrate at 2 uM after 10 mins by scintillation counting analysis. The format is cell-based. In outline: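 Recombinant human 11β-HSD1 or 11β-HSD2 stably transfected in HEK-293 cells, following a previously described procedure.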
Target sequence in this assay (P28845 whole entry, looked up): as the sequence (P28845 whole entry) above

Assay [3] has as its target T2, 17-beta-hydroxysteroid dehydrogenase type 2 (Homo sapiens) (UniProt P37059).
T2 sequence (whole entry): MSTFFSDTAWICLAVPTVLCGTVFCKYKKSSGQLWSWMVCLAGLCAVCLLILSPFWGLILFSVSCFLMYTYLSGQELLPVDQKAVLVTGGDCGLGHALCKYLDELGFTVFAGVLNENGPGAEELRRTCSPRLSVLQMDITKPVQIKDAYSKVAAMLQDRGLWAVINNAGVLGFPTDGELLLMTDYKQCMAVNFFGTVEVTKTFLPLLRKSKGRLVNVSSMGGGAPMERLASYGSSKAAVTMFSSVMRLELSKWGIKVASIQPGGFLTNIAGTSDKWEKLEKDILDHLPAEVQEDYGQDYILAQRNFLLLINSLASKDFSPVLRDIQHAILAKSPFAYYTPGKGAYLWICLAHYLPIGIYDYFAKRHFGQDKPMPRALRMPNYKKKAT
As to conditions: Placenta, Microsomal, at 1 µM.

The target of assay [4] is T3, Estradiol 17-beta-dehydrogenase 2 (Rattus norvegicus) (UniProt Q62730).
T3 sequence (whole entry): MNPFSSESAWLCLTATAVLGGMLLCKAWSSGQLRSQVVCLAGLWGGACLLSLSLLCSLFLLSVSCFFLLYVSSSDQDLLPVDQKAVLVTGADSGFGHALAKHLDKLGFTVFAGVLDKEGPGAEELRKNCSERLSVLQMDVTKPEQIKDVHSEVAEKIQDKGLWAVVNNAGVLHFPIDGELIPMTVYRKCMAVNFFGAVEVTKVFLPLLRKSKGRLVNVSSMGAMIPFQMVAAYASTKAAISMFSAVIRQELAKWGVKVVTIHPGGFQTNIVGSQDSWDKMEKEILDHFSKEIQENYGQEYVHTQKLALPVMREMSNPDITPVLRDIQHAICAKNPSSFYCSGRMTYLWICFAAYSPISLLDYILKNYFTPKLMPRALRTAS
The assay can be described thus: Inhibition of 17beta-HSD2 in rat liver microsomal fraction assessed as inhibition of [3H]E2 conversion to E1 at 1 uM by scintillation counting analysis. The format is microsomes. In outline:
(§1)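 Cell-free assay measuring percent inhibition of the E2-to-E1 transformation. Enzyme source was the microsomal fraction of rat or mouse liver, or of Callithrix jacchus placenta for the marmoset.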
(Microsomes from liver hold many membrane-bound enzymes, among them those of drug oxidation.)

For another assay, the species on record is Homo sapiens. The assay can be described thus: Selectivity ratio of IC50 for 17beta-HSD1 in human placental microsomal fraction to IC50 for 17beta-HSD2 in human placental microsomal fraction. The format is microsomes. As to conditions: Microsome.
For the next assay, the species on record is Callithrix jacchus. The assay can be described thus: Inhibition of 17beta-HSD2 in common marmoset placental microsomal fraction assessed as inhibition of [3H]E2 conversion to E1 at 1 uM by scintillation counting analysis. Particulars: Placenta. It is filed as microsomes. In outline: as §1
For assay [5], the target named is Estrogen receptor beta (Homo sapiens) (UniProt Q92731). The assay can be described thus: Displacement of [3H]E2 from human recombinant ERbeta after 1 hr by scintillation counting analysis relative to E2. In outline: (§2)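 Competitive binding assay against ERα and ERβ, with E2 as internal reference.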
For orientation: In a radioligand displacement assay an active substance lowers the binding of a labelled ligand.

For assay [6], the target named is T4, 17-beta-hydroxysteroid dehydrogenase type 2 (Homo sapiens, UniProt P37059).
T4 sequence (P37059 whole entry): T2 sequence (whole entry)
In words: Inhibition of 17beta-HSD2 in human MDA-MB-231 cells using [3H]E2 as substrate after 6 hrs by HPLC analysis. It is filed as cell-based.

The target in assay [7] is T5, Estrogen receptor (Homo sapiens) (UniProt P03372).
T5 sequence (whole entry): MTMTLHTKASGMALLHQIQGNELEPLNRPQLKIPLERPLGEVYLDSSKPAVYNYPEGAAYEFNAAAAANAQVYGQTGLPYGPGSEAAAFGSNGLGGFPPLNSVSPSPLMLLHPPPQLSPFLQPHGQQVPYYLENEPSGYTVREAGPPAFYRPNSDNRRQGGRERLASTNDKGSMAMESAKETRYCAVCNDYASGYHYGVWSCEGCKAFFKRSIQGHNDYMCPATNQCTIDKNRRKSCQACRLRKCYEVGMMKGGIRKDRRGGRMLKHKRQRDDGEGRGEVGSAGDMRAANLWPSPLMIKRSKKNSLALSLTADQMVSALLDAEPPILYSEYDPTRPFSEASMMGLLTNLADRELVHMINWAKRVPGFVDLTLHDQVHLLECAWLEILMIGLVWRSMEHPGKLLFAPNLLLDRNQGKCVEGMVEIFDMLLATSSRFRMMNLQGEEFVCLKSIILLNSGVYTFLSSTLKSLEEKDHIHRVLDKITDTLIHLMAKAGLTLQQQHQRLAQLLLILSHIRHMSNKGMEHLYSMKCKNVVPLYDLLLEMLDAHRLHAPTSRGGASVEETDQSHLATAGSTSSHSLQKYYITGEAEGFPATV
The assay can be described thus: Displacement of [3H]E2 from human recombinant ERalpha after 1 hr by scintillation counting analysis relative to E2. In outline:
as §2

In general, IC50 refers to the midpoint of a concentration-inhibition curve. Broadly, the inhibition is how much of the control response was suppressed.

The source made the active and inactive calls. The rule behind the calls is not given here.

Sequence of Estrogen receptor beta (Homo sapiens) (Q92731 whole entry): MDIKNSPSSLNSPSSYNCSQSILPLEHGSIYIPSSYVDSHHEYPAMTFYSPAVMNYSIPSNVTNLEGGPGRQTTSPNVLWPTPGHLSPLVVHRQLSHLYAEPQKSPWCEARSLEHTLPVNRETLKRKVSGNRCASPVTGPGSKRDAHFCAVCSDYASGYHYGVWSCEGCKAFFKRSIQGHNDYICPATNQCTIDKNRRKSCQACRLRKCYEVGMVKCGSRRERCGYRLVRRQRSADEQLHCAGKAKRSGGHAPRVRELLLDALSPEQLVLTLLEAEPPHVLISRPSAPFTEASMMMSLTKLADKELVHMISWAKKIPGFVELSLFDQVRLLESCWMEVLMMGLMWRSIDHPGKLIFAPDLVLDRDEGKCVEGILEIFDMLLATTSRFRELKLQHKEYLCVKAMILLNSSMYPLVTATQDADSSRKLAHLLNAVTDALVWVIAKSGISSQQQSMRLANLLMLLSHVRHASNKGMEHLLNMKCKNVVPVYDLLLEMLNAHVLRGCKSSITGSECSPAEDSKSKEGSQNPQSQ

As for `COc1cccc(-c2ccc(C(=O)N(C)Cc3cccc(O)c3)s2)c1F`, the IC50 in assay [1] stood at 1000 nM. Also, the inhibition in assay [2] amounted to 68%; in assay [3] it was 89%; in assay [4], 25%; in the assay listed under Callithrix jacchus, 47%. Also, the Ratio IC50 in the assay listed under Homo sapiens is 73.

As for `COc1cccc(N(C)C(=O)c2ccc(-c3cccc(OC)c3F)s2)c1`, the RBA in assay [5] and in assay [7] was below 0.1% in each case. In assay [6], this compound registered a 50% inhibitory concentration (IC50) of 105 nM. The values for the inhibition (in assay [2]; in [3]; in the assay listed under Callithrix jacchus) were 9%, 93% and 45%, respectively. Moreover, the inhibition result in assay [4] is “inactive”.
